Each block holds one compound with its values, some of them ahead of it.
Columns and labels:
Details in all cases: in vivo
[1] = system: Mus musculus; test: Tissue distribution in BDF1 female mice bearing an implanted lewis lung tumor after intravenous injection in kidney at 1 h.; type: ADME, organism-based
Summary of the method: (§1)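 Female BDF1 mice (18–20 g) with implanted Lewis lung tumor received the 2-14C compound by tail vein, 23–193 kBq in normal saline, reconstituted from a dry film just before use. Animals were killed at set times and tissues taken for 14C counting by combustion and liquid scintillation. Values are percent injected dose per gram wet tissue, mean ± standard deviation, six animals.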

[2] = system: Mus musculus; test: Tissue distribution in BDF1 female mice bearing an implanted lewis lung tumor after intravenous injection in lung at 0.5 h.; type: ADME, organism-based
Summary of the method: (§2)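 Female BDF₁ mice (18–20 g) carrying transplanted Lewis lung tumor received 23–193 kBq of the [2-¹⁴C]-labeled nucleoside in normal saline via tail vein. The compound was stored as a dry film and reconstituted just before use. Animals were killed at set times, and tissue ¹⁴C was measured by combustion and liquid scintillation. Values are mean ± SD % injected dose per gram of wet tissue, n = 6.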

[3] = system: Mus musculus; test: Tissue distribution in BDF1 female mice bearing an implanted lewis lung tumor after intravenous injection in stomach at 4 h.; type: ADME, organism-based; summary of the method: as §2
[4] = system: Mus musculus; test: Tissue distribution in BDF1 female mice bearing an implanted lewis lung tumor after intravenous injection in stomach at 2 h.; type: ADME, organism-based; summary of the method: as §2
[5] = system: Mus musculus; test: Tissue distribution in BDF1 female mice bearing an implanted lewis lung tumor after intravenous injection in kidney at 2 h.; type: ADME, organism-based; summary of the method: as §1
[6] = system: Mus musculus; test: Tissue distribution in BDF1 female mice bearing an implanted lewis lung tumor after intravenous injection in muscle at 4 h.; type: ADME, organism-based; summary of the method: as §2
[7] = system: Mus musculus; test: Tissue distribution in BDF1 female mice bearing an implanted lewis lung tumor after intravenous injection in lung at 0.25 h.; type: ADME, organism-based; summary of the method: as §2
[8] = system: Mus musculus; test: Tissue distribution in BDF1 female mice bearing an implanted lewis lung tumor after intravenous injection in liver at 24 h.; type: ADME, organism-based; summary of the method: as §2
[9] = system: Mus musculus; test: Tissue distribution in BDF1 female mice bearing an implanted lewis lung tumor after intravenous injection in spleen at 8 h.; type: ADME, organism-based; summary of the method: as §2
[10] = system: Mus musculus; test: Tissue distribution in BDF1 female mice bearing an implanted lewis lung tumor after intravenous injection in heart at 24 h.; type: ADME, organism-based; summary of the method: as §1
[11] = system: Mus musculus; test: Tissue distribution in BDF1 female mice bearing an implanted lewis lung tumor after intravenous injection in blood at 8 h.; type: ADME, organism-based; summary of the method: as §1
[12] = system: Mus musculus; test: Tissue distribution in BDF1 female mice bearing an implanted lewis lung tumor after intravenous injection in kidney at 0.5 h.; type: ADME, organism-based; summary of the method: as §1
[13] = system: Mus musculus; test: Tissue distribution in BDF1 female mice bearing an implanted lewis lung tumor after intravenous injection in bone at 8 h.; type: ADME, organism-based; summary of the method: as §1
[14] = system: Mus musculus; test: Tissue distribution in BDF1 female mice bearing an implanted lewis lung tumor after intravenous injection in blood at 0.25 h; type: ADME, organism-based; summary of the method: as §1
[15] = system: Mus musculus; test: Tissue distribution in BDF1 female mice bearing an implanted lewis lung tumor after intravenous injection in tumor at 24 h.; type: ADME, organism-based
Summary of the method: (§3)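 Female BDF1 mice (18–20 g) carrying a transplanted Lewis lung tumor were given 23–193 kBq of the [2-14C]-labelled nucleoside in normal saline by tail vein. Animals were killed at set times. Tissue 14C was counted by liquid scintillation, after combustion or directly. Values are percent of injected dose per gram wet tissue, as mean ± standard deviation of six animals.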

[16] = system: Mus musculus; test: Tissue distribution in BDF1 female mice bearing an implanted lewis lung tumor after intravenous injection in blood at 4 h.; type: ADME, organism-based; summary of the method: as §1
[17] = system: Mus musculus; test: Tissue distribution in BDF1 female mice bearing an implanted lewis lung tumor after intravenous injection in heart at 8 h.; type: ADME, organism-based; summary of the method: as §1
[18] = system: Mus musculus; test: Tissue distribution in BDF1 female mice bearing an implanted lewis lung tumor after intravenous injection in skin at 8 h.; type: ADME, organism-based, Skin of body; summary of the method: as §2
[19] = system: Mus musculus; test: Tissue distribution in BDF1 female mice bearing an implanted lewis lung tumor after intravenous injection in skin at 0.5 h.; type: ADME, organism-based, Skin of body; summary of the method: as §2
[20] = system: Mus musculus; test: Tissue distribution in BDF1 female mice bearing an implanted lewis lung tumor after intravenous injection in git(Section of intestine) at 2 h.; type: ADME, organism-based; summary of the method: as §1
[21] = system: Mus musculus; test: Tissue distribution in BDF1 female mice bearing an implanted lewis lung tumor after intravenous injection in spleen at 1 h.; type: ADME, organism-based; summary of the method: as §2
[22] = system: Mus musculus; test: Tissue distribution in BDF1 female mice bearing an implanted lewis lung tumor after intravenous injection in heart at 0.25 h.; type: ADME, organism-based; summary of the method: as §1
[23] = system: Mus musculus; test: Tissue distribution in BDF1 female mice bearing an implanted lewis lung tumor after intravenous injection in bone at 0.5 h.; type: ADME, organism-based; summary of the method: as §1
[24] = system: Mus musculus; test: Tissue distribution in BDF1 female mice bearing an implanted lewis lung tumor after intravenous injection in liver at 0.25 h.; type: ADME, organism-based; summary of the method: as §2
[25] = system: Mus musculus; test: Tissue distribution in BDF1 female mice bearing an implanted lewis lung tumor after intravenous injection in git(Section of intestine) at 0.25 h.; type: ADME, organism-based; summary of the method: as §1
[26] = system: Mus musculus; test: Tissue distribution in BDF1 female mice bearing an implanted lewis lung tumor after intravenous injection in kidney at 8 h.; type: ADME, organism-based; summary of the method: as §2
[27] = system: Mus musculus; test: Tissue distribution in BDF1 female mice bearing an implanted lewis lung tumor after intravenous injection in lung at 4 h; type: ADME, organism-based; summary of the method: as §2
[28] = system: Mus musculus; test: Tissue distribution in BDF1 female mice bearing an implanted lewis lung tumor after intravenous injection in stomach at 24 h.; type: ADME, organism-based; summary of the method: as §2
[29] = system: Mus musculus; test: Tissue distribution in BDF1 female mice bearing an implanted lewis lung tumor after intravenous injection in blood at 24 h.; type: ADME, organism-based; summary of the method: as §1
[30] = system: Mus musculus; test: Tissue distribution in BDF1 female mice bearing an implanted lewis lung tumor after intravenous injection in kidney at 24 h.; type: ADME, organism-based; summary of the method: as §2
[31] = system: Mus musculus; test: Tissue distribution in BDF1 female mice bearing an implanted lewis lung tumor after intravenous injection in blood at 0.5 h.; type: ADME, organism-based; summary of the method: as §1
[32] = system: Mus musculus; test: Tissue distribution in BDF1 female mice bearing an implanted lewis lung tumor after intravenous injection in heart at 2 h.; type: ADME, organism-based; summary of the method: as §1
[33] = system: Mus musculus; test: Tissue distribution in BDF1 female mice bearing an implanted lewis lung tumor after intravenous injection in muscle at 8 h.; type: ADME, organism-based; summary of the method: as §2
[34] = system: Mus musculus; test: Tissue distribution in BDF1 female mice bearing an implanted lewis lung tumor after intravenous injection in skin at 4 h.; type: ADME, organism-based, Skin of body; summary of the method: as §2
[35] = system: Mus musculus; test: Tissue distribution in BDF1 female mice bearing an implanted lewis lung tumor after intravenous injection in liver at 2 h.; type: ADME, organism-based; summary of the method: as §2
[36] = system: Mus musculus; test: Tissue distribution in BDF1 female mice bearing an implanted lewis lung tumor after intravenous injection in spleen at 0.5 h.; type: ADME, organism-based; summary of the method: as §2
[37] = system: Mus musculus; test: Tissue distribution in BDF1 female mice bearing an implanted lewis lung tumor after intravenous injection in git(Section of intestine) at 4 h.; type: ADME, organism-based; summary of the method: as §1
[38] = system: Mus musculus; test: Tissue distribution in BDF1 female mice bearing an implanted lewis lung tumor after intravenous injection in git(Section of intestine) at 8 h.; type: ADME, organism-based; summary of the method: as §1
[39] = system: Mus musculus; test: Tissue distribution in BDF1 female mice bearing an implanted lewis lung tumor after intravenous injection in muscle at 1 h.; type: ADME, organism-based; summary of the method: as §2
[40] = system: Mus musculus; test: Tissue distribution in BDF1 female mice bearing an implanted lewis lung tumor after intravenous injection in spleen at 2 h.; type: ADME, organism-based; summary of the method: as §2
[41] = system: Mus musculus; test: Tissue distribution in BDF1 female mice bearing an implanted lewis lung tumor after intravenous injection in bone at 1 h.; type: ADME, organism-based; summary of the method: as §1
[42] = system: Mus musculus; test: Tissue distribution in BDF1 female mice bearing an implanted lewis lung tumor after intravenous injection in muscle at 24 h.; type: ADME, organism-based; summary of the method: as §2
[43] = system: Mus musculus; test: Tissue distribution in BDF1 female mice bearing an implanted lewis lung tumor after intravenous injection in tumor at 4 h.; type: ADME, organism-based; summary of the method: as §3
[44] = system: Mus musculus; test: Tissue distribution in BDF1 female mice bearing an implanted lewis lung tumor after intravenous injection in tumor at 0.25 h.; type: ADME, organism-based; summary of the method: as §3

- Tissue distribution [1]: 8.21
- Tissue distribution [2]: 1.43
- Tissue distribution [3]: 0.02
- Tissue distribution [4]: 0.07
- Tissue distribution [5]: 0.84
- Tissue distribution [6]: 0.02
- Tissue distribution [7]: 3.37
- Tissue distribution [8]: 0.005
- Tissue distribution [9]: 0.09
- Tissue distribution [10]: 0.005
- Tissue distribution [11]: 0.01
- Tissue distribution [12]: 21.9
- Tissue distribution [13]: 0.03
- Tissue distribution [14]: 3.49
- Tissue distribution [15]: 0.02
- Tissue distribution [16]: 0.02
- Tissue distribution [17]: 0.009
- Tissue distribution [18]: 0.01
- Tissue distribution [19]: 1.18
- Tissue distribution [20]: 0.11
- Tissue distribution [21]: 1.44
- Tissue distribution [22]: 3.8
- Tissue distribution [23]: 0.85
- Tissue distribution [24]: 3.37
- Tissue distribution [25]: 3.35
- Tissue distribution [26]: 0.02
- Tissue distribution [27]: 0.02
- Tissue distribution [28]: 0.005
- Tissue distribution [29]: 0.01
- Tissue distribution [30]: 0.01
- Tissue distribution [31]: 1.59
- Tissue distribution [32]: 0.08
- Tissue distribution [33]: 0.01
- Tissue distribution [34]: 0.11
- Tissue distribution [35]: 0.08
- Tissue distribution [36]: 3.77
- Tissue distribution [37]: 0.04
- Tissue distribution [38]: 0.02
- Tissue distribution [39]: 0.37
- Tissue distribution [40]: 0.29
- Tissue distribution [41]: 0.35
- Tissue distribution [42]: 0.004
- Tissue distribution [43]: 0.16
- Tissue distribution [44]: 5.26
SMILES: O=c1[nH]c(=O)n([C@H]2O[C@@H](CO)[C@H](O)[C@H]2F)cc1F

- Tissue distribution [1]: 7.28
- Tissue distribution [2]: 1.41
- Tissue distribution [3]: 0.07
- Tissue distribution [4]: 0.31
- Tissue distribution [5]: 1.6
- Tissue distribution [6]: 0.05
- Tissue distribution [7]: 2.73
- Tissue distribution [8]: 0.02
- Tissue distribution [9]: 0.15
- Tissue distribution [10]: 0.02
- Tissue distribution [11]: 0.03
- Tissue distribution [12]: 23.2
- Tissue distribution [13]: 0.02
- Tissue distribution [14]: 3.54
- Tissue distribution [15]: 0.03
- Tissue distribution [16]: 0.06
- Tissue distribution [17]: 0.03
- Tissue distribution [18]: 0.02
- Tissue distribution [19]: 1.24
- Tissue distribution [20]: 0.17
- Tissue distribution [21]: 0.48
- Tissue distribution [22]: 3.07
- Tissue distribution [23]: 0.41
- Tissue distribution [24]: 2.39
- Tissue distribution [25]: 1.91
- Tissue distribution [26]: 0.09
- Tissue distribution [27]: 0.06
- Tissue distribution [28]: 0.01
- Tissue distribution [29]: 0.01
- Tissue distribution [30]: 0.03
- Tissue distribution [31]: 1.82
- Tissue distribution [32]: 0.17
- Tissue distribution [33]: 0.03
- Tissue distribution [34]: 0.04
- Tissue distribution [35]: 0.15
- Tissue distribution [36]: 1.08
- Tissue distribution [37]: 0.06
- Tissue distribution [38]: 0.04
- Tissue distribution [39]: 0.27
- Tissue distribution [40]: 0.34
- Tissue distribution [41]: 0.17
- Tissue distribution [42]: 0.01
- Tissue distribution [43]: 0.23
- Tissue distribution [44]: 2.62
SMILES: O=c1[nH]c(=O)n([C@H]2O[C@@H](CO)[C@H](O)[C@H]2F)cc1Cl

Source: ChEMBL document CHEMBL1123716, “Synthesis and tumor uptake of 5-halo-1-(2'-fluoro-2'-deoxy-beta-D-ribofuranosyl)[2-14C]uracils” (J Med Chem, 1987)
